According to ChEMBL document CHEMBL3352624, “Vanillin-derived antiproliferative compounds influence Plk1 activity” (Bioorg Med Chem Lett, 2014):
Calls of active or inactive are those of the source. The rule behind the calls is not given here.

Assays:
[1] = test system: HeLa; experiment: Antiproliferative activity against human HeLa cells assessed as growth inhibition after 24 to 72 hrs; format: functional, cell-based
Summary of the method: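 HeLa cells were exposed to compound for 24–72 h, with medium-only cells as control. Surviving cells are expressed as a percentage of control cell number at 72 h. n = 3.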

[2] = biological target: Serine/threonine-protein kinase PLK2 (Homo sapiens, UniProt Q9NYY3); experiment: Inhibition of Plk2 immunoprecipitated from human HeLa cells using casein substrate after 12 to 26 hrs by autoradiography; format: cell-based
Chain of Serine/threonine-protein kinase PLK2 (Q9NYY3 whole entry): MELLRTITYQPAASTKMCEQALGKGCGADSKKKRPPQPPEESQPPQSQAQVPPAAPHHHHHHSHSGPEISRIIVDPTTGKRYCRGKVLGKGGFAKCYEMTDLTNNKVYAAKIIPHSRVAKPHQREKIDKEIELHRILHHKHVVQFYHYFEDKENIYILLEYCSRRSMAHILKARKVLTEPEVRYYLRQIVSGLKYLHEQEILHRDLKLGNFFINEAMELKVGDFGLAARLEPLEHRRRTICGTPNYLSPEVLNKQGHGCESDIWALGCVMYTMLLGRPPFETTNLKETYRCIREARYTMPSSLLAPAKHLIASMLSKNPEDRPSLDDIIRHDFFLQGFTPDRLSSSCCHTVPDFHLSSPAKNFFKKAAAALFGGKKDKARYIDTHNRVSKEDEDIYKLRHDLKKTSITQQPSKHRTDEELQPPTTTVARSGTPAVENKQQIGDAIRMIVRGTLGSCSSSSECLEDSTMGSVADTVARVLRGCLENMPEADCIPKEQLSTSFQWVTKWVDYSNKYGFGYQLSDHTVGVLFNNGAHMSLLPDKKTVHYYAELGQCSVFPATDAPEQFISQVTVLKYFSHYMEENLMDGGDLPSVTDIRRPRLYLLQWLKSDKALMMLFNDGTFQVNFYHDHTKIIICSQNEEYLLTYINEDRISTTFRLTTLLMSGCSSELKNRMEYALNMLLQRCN
Summary of the method: (§1)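 HeLa cells were synchronized and incubated with compound. Plk1, Plk2 or Plk3 was then immunoprecipitated from the cells and assayed for kinase activity with casein as substrate. Activity was read by autoradiography.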

[3] = test system: HeLa; experiment: Induction of apoptosis in human HeLa cells assessed as caspase-3/7 activation at 1 nM to 66 uM by […]; format: functional, cell-based; conditions: TDE = time-dependent effect
Summary of the method: (§2)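 Caspase 3/7 activation in HeLa cells was read 48 h after treatment by luminescence and reported as relative RLU versus medium-only controls. n = 3, mean SD.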

[4] = test system: HeLa; experiment: Induction of apoptosis in human HeLa cells assessed as increase in PARP cleavage at 33 uM after 48 hrs by Western blot analysis; format: functional, cell-based
Summary of the method: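 HeLa cells were harvested 48 h after compound incubation, with untreated medium controls. Western blotting against Parp detected both full-length protein and its apoptotic cleavage product.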

[5] = biological target: Serine/threonine-protein kinase PLK1 (Homo sapiens, UniProt P53350); experiment: Inhibition of Plk1 immunoprecipitated from human HeLa cells using casein substrate after 12 to 26 hrs by autoradiography; format: cell-based; summary of the method: as §1
Chain of Serine/threonine-protein kinase PLK1 (P53350 whole entry): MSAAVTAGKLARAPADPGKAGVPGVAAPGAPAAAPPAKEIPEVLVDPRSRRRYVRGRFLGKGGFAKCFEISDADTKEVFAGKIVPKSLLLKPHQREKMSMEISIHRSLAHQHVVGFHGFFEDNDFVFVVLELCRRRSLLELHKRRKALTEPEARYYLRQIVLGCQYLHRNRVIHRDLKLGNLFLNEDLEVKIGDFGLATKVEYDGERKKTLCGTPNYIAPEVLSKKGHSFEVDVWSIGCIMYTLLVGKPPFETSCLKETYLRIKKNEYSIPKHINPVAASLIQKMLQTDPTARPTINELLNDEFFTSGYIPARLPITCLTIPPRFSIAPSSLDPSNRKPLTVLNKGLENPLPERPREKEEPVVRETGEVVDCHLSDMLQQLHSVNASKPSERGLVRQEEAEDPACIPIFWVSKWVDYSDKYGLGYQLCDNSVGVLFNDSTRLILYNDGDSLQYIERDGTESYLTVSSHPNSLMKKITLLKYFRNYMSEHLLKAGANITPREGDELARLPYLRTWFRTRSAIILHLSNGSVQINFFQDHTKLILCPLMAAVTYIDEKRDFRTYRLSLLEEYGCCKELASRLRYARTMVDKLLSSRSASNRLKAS

[6] = test system: HeLa; experiment: Induction of apoptosis in human HeLa cells assessed as caspase-3/7 activation after 48 hrs […]; format: functional, cell-based; summary of the method: as §2
[7] = biological target: Serine/threonine-protein kinase PLK3 (Homo sapiens, UniProt Q9H4B4); experiment: Inhibition of Plk3 immunoprecipitated from human HeLa cells using casein substrate after 12 to 26 hrs by autoradiography; format: cell-based; summary of the method: as §1
Chain of Serine/threonine-protein kinase PLK3 (Q9H4B4 whole entry): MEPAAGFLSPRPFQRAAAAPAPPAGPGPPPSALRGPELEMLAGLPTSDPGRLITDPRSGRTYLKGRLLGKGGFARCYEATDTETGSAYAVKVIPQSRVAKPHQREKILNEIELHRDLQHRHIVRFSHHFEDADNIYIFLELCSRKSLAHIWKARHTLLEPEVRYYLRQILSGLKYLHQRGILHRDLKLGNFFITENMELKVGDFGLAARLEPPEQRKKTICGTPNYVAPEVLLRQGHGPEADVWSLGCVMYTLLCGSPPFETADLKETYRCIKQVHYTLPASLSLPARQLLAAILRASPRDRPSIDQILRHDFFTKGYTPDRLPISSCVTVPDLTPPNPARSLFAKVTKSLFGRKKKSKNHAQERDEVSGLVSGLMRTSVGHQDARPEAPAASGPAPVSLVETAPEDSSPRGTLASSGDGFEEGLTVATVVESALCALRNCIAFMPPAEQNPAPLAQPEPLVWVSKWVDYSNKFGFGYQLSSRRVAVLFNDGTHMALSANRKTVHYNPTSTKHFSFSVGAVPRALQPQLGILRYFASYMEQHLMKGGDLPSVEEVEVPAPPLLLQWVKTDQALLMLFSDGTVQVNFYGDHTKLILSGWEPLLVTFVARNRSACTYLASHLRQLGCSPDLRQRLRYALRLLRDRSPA

[8] = Homo sapiens, HeLa, read-out: EC50

SMILES | EC50 [1, 8] | also measured
COc1cc(CNCCSc2nnnn2C)ccc1OCc1ccc(Cl)nc1 | 86 µM | –
COc1cc(CNCCCN(C)C)ccc1OCc1ccc(Cl)nc1 | 5 µM | –
COc1cc(CNCC2CCCO2)ccc1OCc1ccc(Cl)nc1 (centres undefined) | 66 µM | –
COc1ccc(COc2ccc(CNCc3ccncc3)cc2OC)cc1 | 5 µM | –
COc1cc(CNCc2ccncc2)ccc1OCc1ccc(C(F)(F)F)cc1 | 2.4 µM | –
COc1ccc(CCNCc2ccc(OCc3cccs3)c(OC)c2)cc1OC | 18 µM | –
COc1ccc(CCNCc2ccc(OCc3ccc(Cl)nc3)c(OC)c2)cc1OC | 18 µM | –
COc1cc(CNC2CCCCC2)ccc1OCc1ccc(Cl)nc1 | – | EC50 ([1]; hela): ND(Insoluble)
CCOc1cc(CNCc2ccncc2)ccc1OCc1ccc(Cl)cc1 | 2.5 µM | –
COc1cc(CNCCc2ccc(F)cc2)ccc1OCc1ccc(Cl)nc1 | 16 µM | –
COc1cc(CNCCNc2ccnc3cc(Cl)ccc23)ccc1OCc1ccc(Cl)nc1 | 2.7 µM | –
COc1cc(OCc2cnc(Cl)c(Cl)c2)ccc1CNCc1ccncc1 | 0.4 µM | –
COc1ccc(CCNCc2ccc(OCc3ccc(Cl)nc3)c(OC)c2)cc1 | – | EC50 ([1]; hela): ND(Insoluble)
COc1ccc(CCNCc2ccc(OCC(=O)N3CCCCC3)c(OC)c2)cc1OC | 87 µM | –
COc1cc(CNCCc2c[nH]c3ccccc23)ccc1OCc1ccc(Cl)nc1 | 8 µM | –
COc1cc(CNCc2ccc3c(c2)OCO3)ccc1OCc1ccc(Cl)nc1 | 71 µM | –
COc1cc(CNCCc2ccc(S(N)(=O)=O)cc2)ccc1OCc1ccc(Cl)nc1 | 12 µM | –
COc1cc(CNCc2ccncc2)ccc1OCc1ccc([N+](=O)[O-])cc1 | 0.44 µM | –
COc1cc(CNc2nc[nH]n2)ccc1OCc1ccc(Cl)nc1 | 69 µM | –
Clc1ccc(COc2ccc(CNCc3ccncc3)cc2)cc1 | 4 µM | –
COc1cc(CNCCc2ccncc2)ccc1OCc1ccc(Cl)nc1 | 55 µM | –
COc1ccc(CCNCc2ccc(OCC(=O)NC(C)(C)C)c(OC)c2)cc1OC | > 100 µM | –
COc1cc(OCc2ccc(Cl)nc2)ccc1CNCc1ccncc1 | 3.3 µM | –
COCCNCc1ccc(OCc2ccc(Cl)nc2)c(OC)c1 | 97 µM | –
COc1cc(OCc2ccc(Cl)cc2)ccc1CNCc1ccncc1 | 0.44 µM | –
COc1cc(CNCc2ccc(C(=O)O)cc2)ccc1OCc1ccc(Cl)nc1 | – | EC50 ([1]; hela): ND(Insoluble)
COc1ccc(CCNCc2ccc(OCC(=O)N3CCOCC3)c(OC)c2)cc1OC | 85 µM | –
COc1cc(CNCCNC(=O)c2cnon2)ccc1OCc1ccc(Cl)nc1 | 24 µM | –
COc1cc(CNCCCN2CCOCC2)ccc1OCc1ccc(Cl)nc1 | > 100 µM | –

Now from value to compound, other results behind:

EC50 [1, 8] | SMILES | also measured
0.4 µM | COc1cc(CNCc2ccncc2)ccc1OCc1ccc(Cl)nc1 | –
0.22 µM | COc1cc(CNCc2ccncc2)ccc1OCc1cnc(Cl)c(Cl)c1 | –
5.1 µM | COc1cc(CNCc2ccncc2)ccc1OCc1ccccc1F | –
4 µM | COc1cc(CNCc2ccncc2)ccc1OCc1ccc(Cl)c(Cl)c1 | –
0.89 µM | COc1cc(CNCc2ccncc2)ccc1OCc1ccc(Cl)cc1 | IC50 [2]: > 10 µM; Activity [3]: tde; Activity [4]: Active; IC50 [5]: 0.003 µM; Activity [6]: Dose-dependent effect; IC50 [7]: > 10 µM
13 µM | COc1cc(CNCc2ccccn2)ccc1OCc1ccc(Cl)c(Cl)c1 | –
60 µM | COc1cc(CNCC(=O)c2ccccc2)ccc1OCc1ccc(Cl)nc1 | –
90 µM | COc1cc(CNCc2ccccc2)ccc1OCc1ccc(Cl)nc1 | –
5 µM | COc1cc(CNCc2ccncc2)ccc1OCc1ccc(C)cc1 | –
18 µM | COc1cc(CNCc2ccccn2)ccc1OCc1cccc(Cl)c1 | –
6.1 µM | COc1cc(CNCc2ccccn2)ccc1OCc1c(Cl)cccc1Cl | –
4.8 µM | COc1cc(CNCc2ccncc2)ccc1OCc1cccc(F)c1 | –
6.4 µM | COc1cc(CNCc2ccncc2)ccc1OCc1ccc(F)cc1 | –
22 µM | COc1cc(CNCc2ccccn2)ccc1OCc1ccccc1Cl | –
18 µM | COc1cc(CNCCc2ccccc2F)ccc1OCc1ccc(Cl)nc1 | –
96 µM | COc1cc(CNCc2cccs2)ccc1OCc1ccc(Cl)nc1 | –
5 µM | COc1cc(CNCc2cccnc2)ccc1OCc1ccc(Cl)nc1 | –
3.9 µM | COc1cc(CNCc2ccncc2)ccc1OCc1ccc(Cl)cc1Cl | –
61 µM | COc1cc(CNCCc2ccccc2)ccc1OCc1ccc(Cl)nc1 | –
